The source of these data is ChEMBL document CHEMBL1153851, “(+/-)-3,4-Dihydroxy-8,9-methylenedioxypterocarpan and derivatives: cytotoxic effect on human leukemia cell lines” (Eur J Med Chem, 2009).

The test system of one data set is K562. Description: Cytotoxicity against human K562 cells assessed as cell viability after 72 hrs by MTT assay. In kind it is functional, cell-based. The conditions noted are these: K562, 72 h. The essentials:
(§1)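 Cells were kept in RPMI 1640 with 5 × 10^-5 M β-mercaptoethanol, 25 mM Hepes (pH 7.4) and 10% heat-inactivated FCS. Daudi received 20% FCS, and Lucena I received 60 nM vincristine to maintain resistance. Cells were seeded at 2 × 10⁴ cells/mL with compound (0.1–50) for 72 h at 37 °C, 5% CO₂. MTT (5 mg/mL stock) was added for 3 h, formazan was dissolved in DMSO, and A490 was read. Triplicate points; mean of ≥3 experiments.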
A general note: Tetrazolium dyes change colour on reduction, which living cells bring about.

A short description of data set [1]: Cytotoxicity against human K562-Lucena 1 cells assessed as cell viability after 72 hrs by MTT assay. In kind it is functional, cell-based. As to conditions: K562-Lucena 1, 72 h. The essentials: as §1
The next data set relates to HL-60. As to the kind of experiment: Cytotoxicity against human HL60 cells assessed as cell viability after 72 hrs by MTT assay. As to conditions: HL-60, 72 h. The data set is classed as functional, cell-based. The essentials: as §1
A further data set concerns Jurkat. Description: Cytotoxicity against human Jurkat cells assessed as cell viability after 72 hrs by MTT assay. The data set is classed as functional, cell-based. The essentials:
as §1

For another data set, the system named is Daudi. Description: Cytotoxicity against human Daudi cells assessed as cell viability after 72 hrs by MTT assay. The data set is classed as functional, cell-based. Summed up: as §1
Data set [2] can be described thus: Toxicity against PHA-activated human peripheral lymphocytes assessed as cell viability after 72 hrs by MTT assay. In kind it is cell-based, Lymphocyte. Summed up: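 PBMC from healthy-volunteer heparinized blood were isolated by Ficoll-Hypaque gradient and resuspended at 10⁶ cells/mL in supplemented RPMI 1640. They were stimulated with PHA and exposed to compound at 2.5–10 µM for 72 h. Controls received diluent without PHA. Viability was read by MTT. Triplicate points; mean ± SD of ≥3 experiments.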

What is called IC50 is the point on the concentration scale where inhibition reaches its midpoint.

With `Oc1cc2c(cc1O)[C@@H]1Oc3cc4c(cc3[C@@H]1CO2)OCO4`, the IC50 with K562 is more than 20 µM; in data set [1] it was more than 50 µM; in the data set with HL-60, more than 20 µM.

Consider `Oc1ccc2c(c1)OC[C@@H]1c3cc4c(cc3O[C@H]21)OCO4` [(+)-MAACKIAIN], for which the IC50 (in the data set with K562; in data set [1]; in the data set on HL-60) was more than 50 µM in each case.

In the case of `COc1cc2c(cc1O)[C@H]1COc3c(ccc(O)c3O)[C@H]1O2` (racemic), the IC50 was more than 10 µM with K562, more than 20 µM in data set [1] and 6.4 µM in the data set on HL-60.

In the case of `Oc1ccc2c(c1O)OC[C@@H]1c3cc4c(cc3O[C@H]21)OCO4`, the concentration for half-maximal inhibition (IC50) in the data set on K562 turned out to be 3 µM; in data set [1], 3.7 µM; in the data set with HL-60, 2.1 µM; in the data set with Jurkat it was 7.6 µM; in the data set on Daudi it was 2.8 µM.

Turning to `O=C1C=CC2=C(OC[C@@H]3c4cc5c(cc4O[C@H]23)OCO5)C1=O` (racemic), the IC50 with Daudi was 0.9 µM. Also, the IC50 at 72 h in data set [2] is 2.4 µM.
